From ChEMBL document CHEMBL1156834, “Syntheses and biological activities of KRN7000 analogues having aromatic residues in the acyl and backbone chains with varying stereochemistry” (Bioorg Med Chem Lett, 2010)
The source made the active and inactive calls.

What was measured:
Assay type in all cases: cell-based
[1] = molecular target: T1, Antigen-presenting glycoprotein CD1d (Homo sapiens) (UniProt P15813); experiment: Induction of CD1D-mediated IL-13 production in human iNKT cells expressing CD4 at 400 nM after 18 hrs by ELISA
T1 sequence (whole entry): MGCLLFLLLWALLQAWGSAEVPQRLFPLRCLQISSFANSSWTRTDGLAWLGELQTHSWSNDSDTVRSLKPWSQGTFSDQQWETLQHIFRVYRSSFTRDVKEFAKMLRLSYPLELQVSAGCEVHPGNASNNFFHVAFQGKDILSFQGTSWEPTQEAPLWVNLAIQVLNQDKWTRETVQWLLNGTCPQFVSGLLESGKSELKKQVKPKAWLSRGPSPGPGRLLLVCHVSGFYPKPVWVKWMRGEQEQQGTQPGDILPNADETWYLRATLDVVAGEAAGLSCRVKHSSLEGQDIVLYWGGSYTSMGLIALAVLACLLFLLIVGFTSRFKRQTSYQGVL
Procedure, shortened: (§1)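 CD4⁺ human iNKT clone HDD11 with CD1d-transfected HeLa cells as APC, in RPMI-1640 plus 10% FBS. 2.5 × 10⁴ HeLa cells were pulsed with glycolipid for 18 h at 37 °C, washed, then given fresh glycolipid-free medium with 2.5 × 10⁴ iNKT cells. Supernatants were taken after a further 18 h at 37 °C, and cytokine was measured by capture ELISA.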

[2] = molecular target: T1, Antigen-presenting glycoprotein CD1d (Homo sapiens); experiment: Induction of CD1D-mediated IL-13 production in human iNKT cells expressing CD4 at 25 nM after 18 hrs by ELISA; procedure, shortened: as §1
[3] = molecular target: T1, Antigen-presenting glycoprotein CD1d (Homo sapiens); experiment: Induction of CD1D-mediated IL-4 production in human iNKT cells expressing CD4 at 25 nM after 18 hrs by ELISA; procedure, shortened: as §1
[4] = molecular target: T1, Antigen-presenting glycoprotein CD1d (Homo sapiens); experiment: Induction of CD1D-mediated IFN-gamma production in human iNKT cells expressing CD4 at 25 nM after 18 hrs by ELISA; procedure, shortened: as §1
[5] = molecular target: T1, Antigen-presenting glycoprotein CD1d (Homo sapiens); experiment: Induction of CD1D-mediated IL-13 production in human iNKT cells expressing CD4 at 25 to 400 nM after 18 hrs by ELISA; procedure, shortened: as §1
[6] = molecular target: T1, Antigen-presenting glycoprotein CD1d (Homo sapiens); experiment: Induction of CD1D-mediated IL-4 production in human iNKT cells expressing CD4 at 25 to 400 nM after 18 hrs by ELISA; procedure, shortened: as §1
[7] = molecular target: T1, Antigen-presenting glycoprotein CD1d (Homo sapiens); experiment: Induction of CD1D-mediated IFN-gamma production in human iNKT cells expressing CD4 at 25 to 400 nM after 18 hrs by ELISA; procedure, shortened: as §1

Measured: Activity

CCCCCCCCCCCCCCCCCCCCCCCCCC(=O)N[C@@H](CO[C@H]1O[C@H](CO)[C@H](O)[C@H](O)[C@H]1O)[C@H](O)[C@@H](O)CCCc1ccccc1
active: [1] | [2] | [3] | [4]

CCCCCCCCCCCCCCC[C@H](O)[C@H](CO[C@H]1O[C@H](CO)[C@H](O)[C@H](O)[C@H]1O)NC(=O)CCCCCCCCCc1ccccc1
active: [1] | [2] | [3] | [4]

CCCCCCCCCCCCCCCCCCCCCCCCCC(=O)N[C@@H](CO[C@H]1O[C@H](CO)[C@H](O)[C@H](O)[C@H]1O)[C@@H](O)CCCCCCCCCCCCCCC
active: [1] | [2] | [3] | [4]

CCCCCCCCCCCCCCCC[C@H](CO[C@H]1O[C@H](CO)[C@H](O)[C@H](O)[C@H]1O)NC(=O)CCCCCCCCCc1ccccc1
active: [1] | [5] | [6] | [7]

CCCCCCCCCCCCCCCCCCCCCCCCCC(=O)N[C@@H](CO[C@H]1O[C@H](CO)[C@H](O)[C@H](O)[C@H]1O)[C@H](O)[C@H](O)CCCCCCCCCCCCCC
active: [1]

CCCCCCCCCCCCCCCCCCCCCCCCCC(=O)N[C@@H](CO[C@H]1O[C@H](CO)[C@H](O)[C@H](O)[C@H]1O)[C@H](O)[C@H](O)CCCc1ccccc1
active: [1] | [5] | [6] | [7]

CCCCCCCCCCCCCCCCCCCCCCCCCC(=O)N[C@H](CCCCCCCCCCCCCCCC)CO[C@H]1O[C@H](CO)[C@H](O)[C@H](O)[C@H]1O
active: [1] | [2] | [3] | [4]

CCCCCCCCCCCCCC[C@H](O)[C@H](O)[C@H](CO[C@H]1O[C@H](CO)[C@H](O)[C@H](O)[C@H]1O)NC(=O)CCCCCc1ccccc1
active: [1] | [2] | [3] | [4]
